Legend:
Format in all cases: functional, organism-based
[1] = species on record: Mus musculus; assay: Radioactivity uptake in the pancreas was expressed as a percentage of the injected radioactive dose per gram of tissue (% ID/g) in B16/F1 Murine Melanoma-Bearing C57 Mice at 24 h
Procedure, shortened: (§1)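 C57 BL/6 female mice (7–8 weeks) carried B16/F1 tumours from 1×10^6 cells given s.c. in the right flank; tumours were ~500 mg at 9–10 days. Each mouse received […] of HPLC-purified, neutralized 111In-DOTA peptide via the tail vein. Mice were killed at 0.5, 2, 4 or 24 h pi. Tissues were weighed and γ-counted, expressed as % ID/g; ratios were tumor/tissue % ID/g.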

[2] = species on record: Mus musculus; assay: Uptake Ratio of Tumor/muscle (each in % ID/g) in B16/F1 Murine Melanoma-Bearing C57 Mice at 24 h; details: Muscle tissue
Procedure, shortened: (§2)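 Female C57 BL/6 mice, 7–8 weeks old, carried subcutaneous right-flank B16/F1 tumors from 1×10^6 cells and were used 9–10 days later at ~500 mg tumor weight. Each received […] of HPLC-purified, pH-neutralized ¹¹¹In-DOTA peptide by tail vein. Tumor and organs were excised at the stated time, weighed and γ-counted. Each tissue was taken as % ID/g, and tumor/normal-tissue ratios were formed from these values.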

[3] = species on record: Mus musculus; assay: Uptake Ratio of Tumor/liver (each in % ID/g) in B16/F1 Murine Melanoma-Bearing C57 Mice at 2 h; procedure, shortened: as §1
[4] = species on record: Mus musculus; assay: Radioactivity uptake in the spleen was expressed as a percentage of the injected radioactive dose per gram of tissue (% ID/g) in B16/F1 Murine Melanoma-Bearing C57 Mice at 4 h; procedure, shortened: as §1
[5] = species on record: Mus musculus; assay: Radioactivity uptake in the tumor was expressed as a percentage of the injected radioactive dose per gram of tissue (% ID/g) in B16/F1 Murine Melanoma-Bearing C57 Mice at 0.5 h; procedure, shortened: as §1
[6] = species on record: Mus musculus; assay: Radioactivity uptake in the blood was expressed as a percentage of the injected radioactive dose per gram of tissue (% ID/g) in B16/F1 Murine Melanoma-Bearing C57 Mice at 4 h; procedure, shortened: as §1
[7] = species on record: Mus musculus; assay: Radioactivity uptake in the kidneys was expressed as a percentage of the injected radioactive dose per gram of tissue (% ID/g) in B16/F1 Murine Melanoma-Bearing C57 Mice at 4 h; details: Kidney; procedure, shortened: as §1
[8] = species on record: Mus musculus; assay: Radioactivity uptake in the blood was expressed as a percentage of the injected radioactive dose per gram of tissue (% ID/g) in B16/F1 Murine Melanoma-Bearing C57 Mice at 0.5 h; procedure, shortened: as §1
[9] = species on record: Mus musculus; assay: Radioactivity uptake in the tumor was expressed as a percentage of the injected radioactive dose per gram of tissue (% ID/g) in B16/F1 Murine Melanoma-Bearing C57 Mice at 24 h; procedure, shortened: as §1
[10] = species on record: Mus musculus; assay: Uptake Ratio of Tumor/lungs (each in % ID/g) in B16/F1 Murine Melanoma-Bearing C57 Mice at 4 h; procedure, shortened: as §2
[11] = species on record: Mus musculus; assay: Radioactivity uptake in the tumor was expressed as a percentage of the injected radioactive dose per gram of tissue (% ID/g) in B16/F1 Murine Melanoma-Bearing C57 Mice at 4 h; procedure, shortened: as §1
[12] = species on record: Mus musculus; assay: Uptake Ratio of Tumor/kidneys (each in % ID/g) in B16/F1 Murine Melanoma-Bearing C57 Mice at 0.5 h; details: Kidney; procedure, shortened: as §1
[13] = species on record: Mus musculus; assay: Radioactivity uptake in the blood was expressed as a percentage of the injected radioactive dose per gram of tissue (% ID/g) in B16/F1 Murine Melanoma-Bearing C57 Mice at 2 h; procedure, shortened: as §1
[14] = species on record: Mus musculus; assay: Radioactivity uptake in the muscle was expressed as a percentage of the injected radioactive dose per gram of tissue (% ID/g) in B16/F1 Murine Melanoma-Bearing C57 Mice at 0.5 h; procedure, shortened: as §1
[15] = species on record: Mus musculus; assay: Radioactivity uptake in the muscle was expressed as a percentage of the injected radioactive dose per gram of tissue (% ID/g) in B16/F1 Murine Melanoma-Bearing C57 Mice at 24 h; procedure, shortened: as §1
[16] = species on record: Mus musculus; assay: Radioactivity uptake in the tumor was expressed as a percentage of the injected radioactive dose per gram of tissue (% ID/g) in B16/F1 Murine Melanoma-Bearing C57 Mice at 2 h; procedure, shortened: as §1
[17] = species on record: Mus musculus; assay: Radioactivity uptake in the kidneys was expressed as a percentage of the injected radioactive dose per gram of tissue (% ID/g) in B16/F1 Murine Melanoma-Bearing C57 Mice at 2 h; details: Kidney; procedure, shortened: as §1
[18] = species on record: Mus musculus; assay: Radioactivity uptake in the spleen was expressed as a percentage of the injected radioactive dose per gram of tissue (% ID/g) in B16/F1 Murine Melanoma-Bearing C57 Mice at 2 h; procedure, shortened: as §1
[19] = species on record: Mus musculus; assay: Radioactivity uptake in the pancreas was expressed as a percentage of the injected radioactive dose per gram of tissue (% ID/g) in B16/F1 Murine Melanoma-Bearing C57 Mice at 4 h; procedure, shortened: as §1
[20] = species on record: Mus musculus; assay: Radioactivity uptake in the lungs was expressed as a percentage of the injected radioactive dose per gram of tissue (% ID/g) in B16/F1 Murine Melanoma-Bearing C57 Mice at 0.5 h; details: Lung; procedure, shortened: as §1
[21] = species on record: Mus musculus; assay: Uptake Ratio of Tumor/blood (each in % ID/g) in B16/F1 Murine Melanoma-Bearing C57 Mice at 2 h; procedure, shortened: as §1
[22] = species on record: Mus musculus; assay: Uptake Ratio of Tumor/lungs (each in % ID/g) in B16/F1 Murine Melanoma-Bearing C57 Mice at 0.5 h; procedure, shortened: as §2
[23] = species on record: Mus musculus; assay: Uptake Ratio of Tumor/liver (each in % ID/g) in B16/F1 Murine Melanoma-Bearing C57 Mice at 24 h; procedure, shortened: as §1
[24] = species on record: Mus musculus; assay: Uptake of [111In]-labeled compound in spleen at 2 hr pi in the absence of 10 mg NDP
Procedure, shortened: (§3)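 C57 BL/6 female mice, 7–8 weeks old, inoculated s.c. in right flank with 1×10^6 B16/F1 melanoma cells. Used 9–10 days later at tumor weight ~500 mg. […] HPLC-purified 111In-DOTA peptide (neutral pH) given via tail vein, with or without […]. Killed 2 h pi. Tissues weighed and gamma-counted. Uptake expressed as % ID/g.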

[25] = species on record: Mus musculus; assay: Uptake of [111In]-labeled compound in pancreas at 2 hr pi in the absence of 10 mg NDP; procedure, shortened: as §3
[26] = species on record: Mus musculus; assay: Uptake of [111In]-labeled compound in blood at 2 hr pi in the absence of […]; procedure, shortened: as §3
[27] = species on record: Mus musculus; assay: Uptake of [111In]-labeled compound in muscle at 2 hr pi in the absence of […]; details: Muscle tissue; procedure, shortened: as §3
[28] = species on record: Mus musculus; assay: Uptake of [111In]-labeled compound in kidney at 2 hr pi in the presence of […]; procedure, shortened: as §3
[29] = species on record: Mus musculus; assay: Uptake of [111In]-labeled compound in liver at 2 h pi in the absence of […]; procedure, shortened: as §3
[30] = species on record: Mus musculus; assay: Uptake of [111In]-labeled compound in tumor at 2 hr pi in the absence of […]; procedure, shortened: as §3
[31] = species on record: Mus musculus; assay: Uptake of [111In]-labeled compound in heart at 2 hr pi in the presence of […]; procedure, shortened: as §3
[32] = species on record: Mus musculus; assay: Uptake of [111In]-labeled compound in muscle at 2 h pi in the presence of […]; details: Muscle tissue; procedure, shortened: as §3
[33] = species on record: Mus musculus; assay: Uptake of [111In]-labeled compound in heart at 2 hr pi in the absence of […]; procedure, shortened: as §3

Row | Substance | ID/g [1] | Uptake ratio [2] | Uptake ratio [3] | ID/g [4] | ID/g [5] | ID/g [6] | ID/g [7] | ID/g [8] | ID/g [9] | Uptake ratio [10] | ID/g [11] | Uptake ratio [12] | ID/g [13] | ID/g [14] | ID/g [15] | ID/g [16] | ID/g [17] | ID/g [18] | ID/g [19] | ID/g [20] | further results
1 | DOTA-ReCCEHdFRWCKPVD-OH | 0.017% | 27.3 | 51.3 | 0.16% | 8.96% | 0.051% | 8.13% | 1.33% | 2.48% | 104 | 7.32% | 0.78 | 0.05% | 0.25% | 0.082% | 8.29% | 8.07% | 0.23% | 0.031% | 1.16% | Uptake ratio [21]: 224; Uptake ratio [22]: 7.8; Uptake ratio [23]: 12.9
2 | DOTA-ReCCEHdFRWCKPV-NH2 | 0.027% | 173 | 49.9 | 0.22% | 10.4% | 0.034% | 9.27% | 1.57% | 4.86% | 100 | 9.46% | 0.85 | 0.065% | 0.42% | 0.031% | 11.4% | 8.98% | 0.09% | 0.043% | 1.7% | Uptake ratio [21]: 196; Uptake ratio [22]: 6.6; Uptake ratio [23]: 32.7
3 | Ac-Lys(DOTA)-ReCCEHdFRWCKPV-NH2 | 0.18% | 13.3 | 33.3 | 0.19% | 7.15% | 0.082% | 19% | 1.99% | 3.54% | 48.4 | 6.01% | 0.3 | 0.09% | 0.42% | 0.11% | 8.15% | 18.4% | 0.11% | 0.057% | 1.51% | Uptake ratio [21]: 175; Uptake ratio [22]: 4.7; Uptake ratio [23]: 12.7
4 | DOTA-ReCCEHdFRWCRPV-NH2 | 0.081% | 42.2 | 45.7 | 0.27% | 16.6% | 0.085% | 7.37% | 1.7% | 8.19% | 122 | 17.4% | 1.8 | 0.21% | 0.39% | 0.14% | 17.3% | 8.72% | 0.27% | 0.015% | 1.66% | ID/g [24]: 0.27%; ID/g [25]: 0.08%; ID/g [26]: 0.21%; ID/g [27]: 0.03%; ID/g [28]: 11.2%; ID/g [29]: 0.38%; ID/g [30]: 17.3%; ID/g [31]: 0.33%; ID/g [32]: 0.18%; Uptake ratio [21]: 93.7; Uptake ratio [22]: 11.1; Uptake ratio [23]: 25.6; ID/g [33]: 0.07%
5 | DOTA-ReCCEHdFRWCKPV-OH | 0.064% | 26.8 | 63 | 0.15% | 10.4% | 0.056% | 8.7% | 1.56% | 3.14% | 92 | 9.27% | 0.95 | 0.11% | 0.39% | 0.14% | 9.19% | 8.8% | 0.2% | 0.074% | 1.21% | Uptake ratio [21]: 143; Uptake ratio [22]: 9; Uptake ratio [23]: 18.5

— ChEMBL document CHEMBL1135742, “Modification of the structure of a metallopeptide: synthesis and biological evaluation of (111)In-labeled DOTA-conjugated rhenium-cyclized alpha-MSH analogues” (J Med Chem, 2002)
